Measurements: ChEMBL document CHEMBL1135620, “Cyclosporins: structure-activity relationships for the inhibition of the human FPR1 formylpeptide receptor” (J Med Chem, 2002)

Target: T1, fMet-Leu-Phe receptor (Homo sapiens) (UniProt P21462)
T1 sequence (whole entry): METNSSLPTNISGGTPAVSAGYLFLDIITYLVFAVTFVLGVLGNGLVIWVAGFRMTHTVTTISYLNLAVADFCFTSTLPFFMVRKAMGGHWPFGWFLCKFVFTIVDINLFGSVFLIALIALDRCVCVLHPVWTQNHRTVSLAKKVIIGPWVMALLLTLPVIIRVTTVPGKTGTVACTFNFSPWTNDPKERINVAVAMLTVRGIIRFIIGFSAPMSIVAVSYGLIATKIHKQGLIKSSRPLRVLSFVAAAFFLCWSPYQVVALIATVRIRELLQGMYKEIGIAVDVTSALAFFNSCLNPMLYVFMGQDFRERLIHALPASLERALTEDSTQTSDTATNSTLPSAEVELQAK
Experiment: Inhibitory activity against Human formylpeptide receptor (FPR) of human leukemia HL-60 cells
Format: cell-based
Outline: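 HL-60 cells differentiated 48 h with 0.2 mM dibutyryl cAMP, washed, then treated with 5 μM cytochalasin B (5–10 min, 37 °C). Stimulated 10 min with 30 nM f-MLF. N-acetyl-β-D-glucosaminidase release read at 410 nm on p-nitrophenyl substrate after spontaneous-release subtraction. Duplicate wells; IC20/IC50 as mean ± SD of independent experiments.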

| IC20 [µM] | SMILES |
| --- | --- |
| 0.31 | C/C=C/C[C@@H](C)[C@@H](O)[C@H]1C(=O)N[C@@H](CC)C(=O)N(C)CC(=O)N(C)[C@H](CC(C)C)C(=O)N[C@H](C(C)C)C(=O)N(C)[C@H](CC(C)C)C(=O)N[C@@H](C)C(=O)N[C@H](C)C(=O)N(C)[C@@H](CC(C)C)C(=O)N(C)[C@@H](CC(C)C)C(=O)N(C)[C@@H](C)C(=O)N1C |
| 0.09 | C/C=C/C[C@@H](C)[C@@H](O)[C@H]1C(=O)N[C@@H]([C@@H](C)O)C(=O)N(C)CC(=O)N(C)[C@H](CC(C)C)C(=O)N[C@@H]([C@@H](C)CC)C(=O)N(C)[C@H](CC(C)C)C(=O)N[C@@H](C)C(=O)N[C@H](C)C(=O)N(C)[C@@H](CC(C)C)C(=O)N(C)[C@@H](CC(C)C)C(=O)N(C)[C@@H](C(C)C)C(=O)N1C |
| 3.9 | CC/C=C/C[C@@H](C)[C@@H](O)[C@H]1C(=O)N[C@@H](C(C)C)C(=O)N(C)CC(=O)N(C)[C@H](CC(C)C)C(=O)N[C@H](C(C)C)C(=O)N(C)[C@H](CC(C)C)C(=O)N[C@@H](C)C(=O)N[C@H](C)C(=O)N(C)[C@@H](CC(C)C)C(=O)N(C)[C@@H](CC(C)C)C(=O)N(C)[C@@H](C(C)C)C(=O)N1C |
| 0.65 | C/C=C/C[C@@H](C)[C@@H](O)[C@H]1C(=O)N[C@@H](CC)C(=O)N(C)CC(=O)N(C)[C@H](CC(C)C)C(=O)N[C@H](C(C)C)C(=O)N(C)[C@H](CC(C)C)C(=O)N[C@@H](C)C(=O)N[C@H](C)C(=O)N(C)[C@@H](CC(C)C)C(=O)N[C@@H](CC(C)C)C(=O)N(C)[C@@H](C(C)C)C(=O)N1C |
| > 10 | C/C=C/C[C@@H](C)[C@@H](O)[C@H]1C(=O)N[C@@H](CC)C(=O)N(C)CC(=O)N[C@@H](CC(C)C)C(=O)N[C@H](C(C)C)C(=O)N(C)[C@H](CC(C)C)C(=O)N[C@@H](C)C(=O)N[C@H](C)C(=O)N(C)[C@@H](CC(C)C)C(=O)N(C)[C@@H](CC(C)C)C(=O)N(C)[C@@H](C(C)C)C(=O)N1C |
| 2.8 | C/C=C/C[C@@H](C)[C@@H](O)[C@H]1C(=O)N[C@@H](CC)C(=O)N(C)CC(=O)N[C@@H]([C@@H](C)CC)C(=O)N[C@H](C(C)C)C(=O)N(C)[C@H](CC(C)C)C(=O)N[C@@H](C)C(=O)N[C@H](C)C(=O)N(C)[C@@H](CC(C)C)C(=O)N(C)[C@@H](CC(C)C)C(=O)N(C)[C@@H](C(C)C)C(=O)N1C |
| 2.2 | CC/C=C/C[C@@H](C)[C@@H](O)[C@H]1C(=O)N[C@@H]([C@@H](C)O)C(=O)N(C)CC(=O)N(C)[C@H](CC(C)C)C(=O)N[C@H](C(C)C)C(=O)N(C)[C@H](CC(C)C)C(=O)N[C@@H](C)C(=O)N[C@H](C)C(=O)N(C)[C@@H](CC(C)C)C(=O)N(C)[C@@H](CC(C)C)C(=O)N(C)[C@@H](C(C)C)C(=O)N1C |
| 2.9 | C/C=C/C[C@@H](C)[C@@H](O)[C@H]1C(=O)N[C@@H](CC)C(=O)N(C)CC(=O)N(C)[C@H](CC(C)C)C(=O)N[C@H](C(C)C)C(=O)N(C)[C@H](CC(C)C)C(=O)N[C@@H](C)C(=O)N[C@H](C)C(=O)N(C)[C@@H](CC(C)C)C(=O)N(C)[C@@H](CC(C)C)C(=O)N(C)[C@@H]([C@@H](C)CC)C(=O)N1C |
| 1.44 | CC/C=C/C[C@@H](C)[C@@H](O)[C@H]1C(=O)N[C@@H](CC)C(=O)N(C)CC(=O)N(C)[C@@H](C(C)C)C(=O)N[C@H](C(C)C)C(=O)N(C)[C@H](CC(C)C)C(=O)N[C@@H](C)C(=O)N[C@H](C)C(=O)N(C)[C@@H](CC(C)C)C(=O)N(C)[C@@H](CC(C)C)C(=O)N(C)[C@@H](C(C)C)C(=O)N1C |
| 2.6 | CC/C=C/C[C@@H](C)[C@@H](O)[C@H]1C(=O)N[C@@H](CCC)C(=O)N(C)CC(=O)N(C)[C@H](CC(C)C)C(=O)N[C@H](C(C)C)C(=O)N(C)[C@H](CC(C)C)C(=O)N[C@@H](C)C(=O)N[C@H](C)C(=O)N(C)[C@@H](CC(C)C)C(=O)N(C)[C@@H](CC(C)C)C(=O)N(C)[C@@H](C(C)C)C(=O)N1C |
| 1.7 | CC/C=C/C[C@@H](C)[C@@H](O)[C@H]1C(=O)N[C@@H](CC)C(=O)N(C)CC(=O)N(C)[C@@H](CC(C)(C)O)C(=O)N[C@H](C(C)C)C(=O)N(C)[C@H](CC(C)C)C(=O)N[C@@H](C)C(=O)N[C@H](C)C(=O)N(C)[C@@H](CC(C)C)C(=O)N(C)[C@@H](CC(C)C)C(=O)N(C)[C@@H](C(C)C)C(=O)N1C |
| 8.9 | C/C=C/C[C@@H](C)[C@@H](O)[C@H]1C(=O)N[C@@H](CCC)C(=O)N(C)CC(=O)N(C)[C@H](CC(C)C)C(=O)N[C@@H](CC(C)C)C(=O)N(C)[C@H](CC(C)C)C(=O)N[C@@H](C)C(=O)N[C@H](C)C(=O)N(C)[C@@H](CC(C)C)C(=O)N(C)[C@@H](CC(C)C)C(=O)N(C)[C@@H](C(C)C)C(=O)N1C |

More lines, now with the values behind:

| SMILES | IC20 [µM] |
| --- | --- |
| C/C=C/C[C@@H](C)[C@@H](O)[C@H]1C(=O)N[C@@H]([C@@H](C)O)C(=O)N(C)CC(=O)N(C)[C@H](CC(C)C)C(=O)N[C@@H](CC(C)C)C(=O)N(C)[C@H](CC(C)C)C(=O)N[C@@H](C)C(=O)N[C@](O)(C(C)C)C(=O)N(C)[C@@H](CC(C)C)C(=O)N[C@@H](CC(C)C)C(=O)N(C)[C@@H](C(C)C)C(=O)N1C | 0.2 |
| C/C=C/C[C@@H](C)[C@@H](O)[C@H]1C(=O)N[C@@H](CC)C(=O)NCC(=O)N(C)[C@H](CC(C)C)C(=O)N[C@H](C(C)C)C(=O)N(C)[C@H](CC(C)C)C(=O)N[C@@H](C)C(=O)N[C@H](CO)C(=O)N(C)[C@@H](CC(C)C)C(=O)N(C)[C@@H](CC(C)C)C(=O)N(C)[C@@H](C(C)C)C(=O)N1C | 1.9 |
| CC/C=C/C[C@@H](C)[C@@H](O)[C@H]1C(=O)N[C@@H](CC)C(=O)N(C)CC(=O)N(C)[C@H](CC(C)C)C(=O)N[C@H](C(C)C)C(=O)N(C)[C@H](CC(C)C)C(=O)N[C@@H](C)C(=O)N[C@H](CCCCN)C(=O)N(C)[C@@H](CC(C)C)C(=O)N(C)[C@@H](CC(C)C)C(=O)N(C)[C@@H](C(C)C)C(=O)N1C | 0.5 |
| CC(C)C[C@@H]1NC(=O)[C@@H](CC(C)C)N(C)C(=O)CN(C)C(=O)[C@H]([C@@H](C)O)NC(=O)[C@H]([C@H](O)[C@H](C)C/C=C/CO)N(C)C(=O)[C@H](C(C)C)N(C)C(=O)[C@H](CC(C)C)NC(=O)[C@H](CC(C)C)N(C)C(=O)[C@@](O)(C(C)C)NC(=O)[C@H](C)NC(=O)[C@@H](CC(C)C)N(C)C1=O | 0.47 |
| CC/C=C/C[C@@H](C)[C@@H](O)[C@H]1C(=O)N[C@@H](CC)C(=O)N(C)CC(=O)N(C)[C@H](CC(C)C)C(=O)N[C@H](C(C)C)C(=O)N(C)[C@@H](C)C(=O)N[C@@H](C)C(=O)N[C@H](C)C(=O)N(C)[C@@H](CC(C)C)C(=O)N(C)[C@@H](CC(C)C)C(=O)N(C)[C@@H](C(C)C)C(=O)N1C | > 10 |
| C/C=C/C[C@@H](C)[C@@H](O)[C@H]1C(=O)N[C@@H](CCC)C(=O)N(C)CC(=O)N(C)[C@H](CC(C)C)C(=O)N[C@H](C(C)C)C(=O)N[C@@H](CC(C)C)C(=O)N[C@@H](C)C(=O)N[C@H](C)C(=O)N(C)[C@@H](CC(C)C)C(=O)N(C)[C@@H](CC(C)C)C(=O)N(C)[C@@H](C(C)C)C(=O)N1C | 8.1 |
| C/C=C/C[C@@H](C)[C@@H](O)[C@H]1C(=O)N[C@@H]([C@@H](C)O)C(=O)N(C)CC(=O)N[C@@H](CC(C)C)C(=O)N[C@@H](CC(C)C)C(=O)N(C)[C@H](CC(C)C)C(=O)N[C@@H](C)C(=O)N[C@](O)(C(C)C)C(=O)N(C)[C@@H](CC(C)C)C(=O)N[C@@H](CC(C)C)C(=O)N(C)[C@@H](C(C)C)C(=O)N1C | 0.14 |
| CC/C=C/C[C@@H](C)[C@@H](O)[C@H]1C(=O)N[C@@H](CC)C(=O)N(C)[C@@H](Cc2ccccc2)C(=O)N(C)[C@H](CC(C)C)C(=O)N[C@H](C(C)C)C(=O)N(C)[C@H](CC(C)C)C(=O)N[C@@H](C)C(=O)N[C@H](C)C(=O)N(C)[C@@H](CC(C)C)C(=O)N(C)[C@@H](CC(C)C)C(=O)N(C)[C@@H](C(C)C)C(=O)N1C | > 10 |
| C/C=C/C[C@@H](C)[C@@H](O)[C@H]1C(=O)N[C@@H]([C@@H](C)O)C(=O)N(C)CC(=O)N(C)[C@H](CC(C)C)C(=O)N[C@@H]([C@@H](C)CC)C(=O)N(C)[C@H](CC(C)C)C(=O)N[C@@H](C)C(=O)N[C@](O)(C(C)C)C(=O)N(C)[C@@H](CC(C)C)C(=O)N[C@@H](CC(C)C)C(=O)N(C)[C@@H](C(C)C)C(=O)N1C | 0.29 |
| C/C=C/C[C@@H](C)[C@@H](O)[C@H]1C(=O)N[C@@H]([C@@H](C)O)C(=O)N(C)CC(=O)N(C)[C@H](CC(C)C)C(=O)N[C@H](C(C)C)C(=O)N(C)[C@H](CC(C)C)C(=O)N[C@@H](C)C(=O)N[C@H](C)C(=O)N(C)[C@@H](CC(C)C)C(=O)N[C@@H](CC(C)C)C(=O)N(C)[C@@H](C(C)C)C(=O)N1C | 2.05 |
| C/C=C/C[C@@H](C)[C@@H](O)[C@H]1C(=O)N[C@@H](CC)C(=O)N(C)CC(=O)N(C)[C@H](CC(C)C)C(=O)N[C@H](C(C)C)C(=O)N[C@@H](CC(C)C)C(=O)N[C@@H](C)C(=O)N[C@H](C)C(=O)N(C)[C@@H](CC(C)C)C(=O)N[C@@H](CC(C)C)C(=O)N(C)[C@@H](C(C)C)C(=O)N1C | 0.37 |
| C/C=C/C[C@@H](C)[C@@H](O)[C@H]1C(=O)N[C@@H]([C@@H](C)O)C(=O)N(C)CC(=O)N(C)[C@H](CC(C)C)C(=O)N[C@@H](CC(C)C)C(=O)N(C)[C@H](CC(C)C)C(=O)N[C@@H](C)C(=O)N[C@H](C)C(=O)N(C)[C@@H](CC(C)C)C(=O)N[C@@H](CC(C)C)C(=O)N(C)[C@@H](C(C)C)C(=O)N1C | 0.2 |
| C/C=C/C[C@@H](C)[C@@H](O)[C@H]1C(=O)N[C@@H](CCC)C(=O)N(C)CC(=O)N(C)[C@H](CC(C)C)C(=O)N[C@H](C(C)C)C(=O)N(C)[C@H](CC(C)C)C(=O)N[C@@H](C)C(=O)N[C@H](C)C(=O)N[C@@H](CC(C)C)C(=O)N(C)[C@@H](CC(C)C)C(=O)N(C)[C@@H](C(C)C)C(=O)N1C | 2.1 |
